{"source": "ChEMBL document CHEMBL6103596", "about": "“Design, Synthesis, and Biological Evaluation of BODIPY-Caged Resiquimod as a Dual-Acting Phototherapeutic” (J Med Chem, 2025)", "key": {"AD293": {"tested_on": "AD293", "experiment": "Effect on morphological changes in human AD293 cells at 10 uM", "type": "functional, cell-based", "method_in_brief": "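AD293 cells treated with 10 μM compound, followed by LED irradiation or kept unirradiated, then morphology examined by microscopy.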"}, "[1]": {"experiment": "Drug uptake in human AD293 cells assessed as increase in red fluorescence at 10 uM measured after 40 mins by fluorescence imaging based analysis", "type": "ADME, cell-based", "conditions": "ad293, 40 min"}, "[2]": {"target": "T1, Toll-like receptor 7 (Homo sapiens) (UniProt Q9NYK1)", "T1 sequence (whole entry)": "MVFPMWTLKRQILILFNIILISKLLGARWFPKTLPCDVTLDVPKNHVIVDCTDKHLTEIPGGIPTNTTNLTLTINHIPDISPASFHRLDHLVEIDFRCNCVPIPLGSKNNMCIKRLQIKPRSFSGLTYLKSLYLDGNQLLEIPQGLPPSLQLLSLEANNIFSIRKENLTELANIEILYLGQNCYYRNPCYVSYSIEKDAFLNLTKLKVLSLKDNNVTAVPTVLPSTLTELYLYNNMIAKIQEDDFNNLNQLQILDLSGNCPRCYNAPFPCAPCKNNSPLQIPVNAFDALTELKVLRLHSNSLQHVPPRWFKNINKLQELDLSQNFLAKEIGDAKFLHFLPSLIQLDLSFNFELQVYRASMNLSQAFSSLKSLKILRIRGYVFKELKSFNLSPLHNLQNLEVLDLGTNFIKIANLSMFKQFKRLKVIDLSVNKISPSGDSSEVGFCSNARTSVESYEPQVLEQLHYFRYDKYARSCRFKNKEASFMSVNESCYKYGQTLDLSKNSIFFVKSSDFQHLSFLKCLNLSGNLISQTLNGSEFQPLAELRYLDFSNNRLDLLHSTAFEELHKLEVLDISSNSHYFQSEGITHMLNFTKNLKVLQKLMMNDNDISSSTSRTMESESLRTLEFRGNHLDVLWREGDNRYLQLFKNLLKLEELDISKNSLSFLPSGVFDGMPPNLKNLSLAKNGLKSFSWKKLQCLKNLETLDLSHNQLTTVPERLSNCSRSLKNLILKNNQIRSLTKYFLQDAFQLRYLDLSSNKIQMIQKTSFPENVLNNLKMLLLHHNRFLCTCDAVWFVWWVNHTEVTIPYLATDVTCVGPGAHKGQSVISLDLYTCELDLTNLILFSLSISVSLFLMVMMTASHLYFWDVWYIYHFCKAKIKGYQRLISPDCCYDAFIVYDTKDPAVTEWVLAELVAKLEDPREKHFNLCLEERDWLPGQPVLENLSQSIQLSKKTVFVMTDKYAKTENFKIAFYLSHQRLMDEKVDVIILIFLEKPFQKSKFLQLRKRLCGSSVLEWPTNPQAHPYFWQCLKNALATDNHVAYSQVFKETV", "experiment": "Activation of TLR7 in human AD293 cells assessed as IkappaB-alpha degradation at 10 uM preincubated with NAC followed by compound addition and measured after 30 mins under 650nm red light irradiation by Western blot analysis", "type": "cell-based", "conditions": "filed as activator", "method_in_brief": "(§1)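 Stable TLR7-expressing AD293 line made by TLR7 plasmid transfection and hygromycin B selection (250 μg/mL, 10 days). Cells pretreated with N-acetyl-cysteine, then given 10 μM compound, with or without 30 min 650 nm red-light irradiation. Lysates run on 10% SDS-PAGE and blotted to PVDF. Total IκB probed (1:1000) with GAPDH loading control, ECL detection. Means of three experiments.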"}, "[3]": {"target": "T1, Toll-like receptor 7 (Homo sapiens)", "experiment": "Activation of TLR7 in human AD293 cells assessed as IkappaB-alpha degradation at 10 uM preincubated with NAC followed by compound addition and measured after 30 mins by Western blot analysis", "type": "cell-based", "method_in_brief": "as §1"}, "[4]": {"experiment": "Upregulation of iNOS mRNA expression in mouse RAW264.7 cells assessed as fold change at 100 nM preincubated with NAC followed by compound addition and measured after 30 mins under 650nm LED light irradiation by real-time PCR analysis", "type": "functional", "conditions": "0.5 h", "method_in_brief": "(§2)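 RAW264.7 cells seeded at 0.3 million per 35 mm dish. Next day, pretreated with 10 mM N-acetyl-cysteine for 30 min, then given 100 nM compound and 650 nm LED light for 30 min. Total RNA taken 24 h later and reverse transcribed with random primers. SYBR real-time PCR run for 40 cycles (95/60/72 °C). Quantities calculated by the Ct method. Results given as fold change, means ± SD.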"}, "[5]": {"experiment": "Upregulation of TNF-alpha mRNA expression in mouse RAW264.7 cells assessed as fold change at 100 nM preincubated with NAC followed by compound addition and measured after 30 mins under 650nm LED light irradiation by real-time PCR analysis", "type": "functional", "conditions": "0.5 h", "method_in_brief": "as §2"}, "[6]": {"experiment": "Photosensitizing ability of the compound assessed as singlet oxygen quantum yield under 600nm monochromatic light irradiation by DPBF based assay relative to control", "type": "functional", "method_in_brief": "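Singlet oxygen generation followed by the decrease in DPBF absorbance under irradiation. DPBF (20–25 μm) used at 5–10-fold excess over compound (2.5–5 μm).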"}, "[7]": {"experiment": "Induction of superoxide anion radical assessed as DMPO-O2 radical adduct formation under dark condition measured after 10 mins by ESR spectra analysis", "type": "functional", "method_in_brief": "(§3)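 ESR spectra recorded with DMPO as spin trap to detect superoxide and/or hydroxyl radical adducts, before and after 10 min irradiation of compound.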"}, "[8]": {"experiment": "Induction of superoxide anion radical assessed as DMPO-O2 radical adduct formation under light irradiation measured after 10 mins by ESR spectra analysis", "type": "functional", "method_in_brief": "as §3"}, "[9]": {"experiment": "Phototoxicity in human A549 cells assessed as cell viability at 10 uM under 530 ot 650nm 30 mW LED light irradiation and measured after 72 hrs by CCK-8 method relative to control", "type": "functional", "conditions": "A549, light or radiation study, read-out: Activity", "method_in_brief": "(§4)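 A549, HaCaT and HeLa cells seeded at 2 × 10^3 cells/well in phenol red-free DMEM with 10% FBS. After 24 h, medium replaced with 1% DMSO containing 10 μM compound. After 90 min, one plate kept dark and one exposed to 530 or 650 nm LED (30 mW) for 15 min. Plates incubated 72 h, then CCK-8 read at 450 nm. Viability taken relative to dark control. Triplicates (HaCaT six).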"}, "[10]": {"experiment": "Dark toxicity in human HaCaT cells assessed as cell viability at 10 uM under dark condition and measured after 72 hrs by CCK-8 method relative to control", "type": "cell-based", "conditions": "read-out: Activity", "method_in_brief": "as §4"}, "[11]": {"experiment": "Phototoxicity in human HaCaT cells assessed as cell viability at 10 uM under 530 ot 650nm 30 mW LED light irradiation and measured after 72 hrs by CCK-8 method relative to control", "type": "functional", "conditions": "light or radiation study, read-out: Activity", "method_in_brief": "as §4"}, "[12]": {"experiment": "Thermal stability of compound in DMSO-d6 at 37.5 degree C measured before 24 hrs by 1H NMR spectroscopy analysis", "type": "physicochemical", "method_in_brief": "(§5)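 Compound in DMSO-d6 followed by 1H NMR. Degradation taken from the intensity of three signals (one resiquimod, one BODIPY, and the linkage NH), each relative to the DMSO-d6 internal standard, and the three averaged.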"}, "[13]": {"experiment": "Thermal stability of compound in DMSO-d6 at 37.5 degree C measured after 2 days by 1H NMR spectroscopy analysis relative to control", "type": "physicochemical", "conditions": "48 h; time 2 day", "method_in_brief": "as §5"}, "[14]": {"experiment": "Photorelease activity of the compound in DMSO-d6 measured within 90 mins under 660nm 400mW LED light by 1H NMR spectroscopy analysis relative to control", "type": "ADME", "conditions": "1.5 h"}}, "note": "The source made the active and inactive calls. The rule behind the calls is not given here.", "data": [{"smiles": "CCOCc1nc2c(NC(=O)OCC3=C4C(C)=CC(/C=C/c5ccc(OCCOCCOCCOC)cc5)=[N+]4[B-](C)(C)n4c(/C=C/c5ccc(OCCOCCOCCOC)cc5)cc(C)c43)nc3ccccc3c2n1CC(C)(C)O", "values": [{"measurement": "Activity", "setting": "AD293", "value": "inactive"}, {"measurement": "Drug uptake", "setting": "[1]", "value": "Active"}, {"measurement": "Activity", "setting": "[2]", "value": "Active"}, {"measurement": "Activity", "setting": "[3]", "value": "inactive"}, {"measurement": "fold change (FC)", "setting": "[4]", "value": "~4"}, {"measurement": "fold change (FC)", "setting": "[5]", "value": "~2"}, {"measurement": "Activity", "setting": "[6]", "value": 1.2, "unit": "%"}, {"measurement": "Activity", "setting": "[7]", "value": "inactive"}, {"measurement": "Activity", "setting": "[8]", "value": "inactive"}, {"measurement": "viability at 10 µM", "setting": "[9]", "value": 55, "unit": "%"}, {"measurement": "viability at 72 h, 10 µM", "setting": "[10]", "value": 2, "unit": "%"}, {"measurement": "viability at 10 µM", "setting": "[11]", "value": 41, "unit": "%"}, {"measurement": "Activity", "setting": "[12]", "value": "Not_active"}, {"measurement": "Activity", "setting": "[13]", "value": 11, "unit": "%"}, {"measurement": "Activity", "setting": "[14]", "value": "~ 90%"}]}]}
